Test results reported in ChEMBL document CHEMBL1122230, “Quantitative aspects of the receptor binding of cytokinin agonists and antagonists” (J Med Chem, 1983).

What was measured:
Nicotiana tabacum [1] = test: Concentration at which 50% of maximum response of callus yield derived from Nicotiana tabacum var is obtained; format: functional
Method in brief: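 Three Nicotiana tabacum callus pieces of ca. 10 mg fresh weight were placed per culture. E50 is the concentration giving 50% of maximal callus yield.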

Nicotiana tabacum [2] = test: Inhibition of 50% growth of tobacco callus derived from Nicotiana tabacum var on medium with 0.05 uM kinetin but without anti-cytokinin; NR=not reached to the maximum growth within the concentration range tested; format: functional, organism-based
Method in brief: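 Basal medium with 0.05 μM kinetin plus the test compound at a series of concentrations, pH 5.6 (1 N NaOH), autoclaved at 1.0 kg/cm² for 15 min. Three tobacco callus pieces of ca. 10 mg fresh weight were used per culture. I50 is the concentration giving 50% of the callus growth seen on kinetin medium without anticytokinin.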

| Structure (SMILES) | Log 1/E50 (Nicotiana tabacum [1]) | Log 1/I50 (Nicotiana tabacum [2]) |
| --- | --- | --- |
| CCOCCNc1[nH]c(C)nc2nccc1-2 | -1.37 |  |
| Cc1nc(NCCc2ccccc2)c2cc[nH]c2n1 | -1.37 |  |
| CCCCC(CC)CNc1[nH]c(C)nc2nccc1-2 (stereo unspecified) | -0.84 |  |
| Cc1nc(Nc2cccc(Cl)c2)c2cc[nH]c2n1 | -0.66 |  |
| Cc1nc(Nc2cccc(I)c2)c2cc[nH]c2n1 | -0.73 |  |
| CC(C)=CCNc1[nH]c(C)nc2nccc1-2 | 0.08 |  |
| Cc1cccc(Nc2[nH]c(C)nc3nccc2-3)c1 | -1.12 |  |
| Cc1nc(NCCO)c2cc[nH]c2n1 |  | Not reached |
| Cc1nc(Nc2cccc(Br)c2)c2cc[nH]c2n1 | -0.8 |  |
| CCCCCNc1[nH]c(C)nc2nccc1-2 | -0.72 |  |
| Cc1nc(NCc2ccccc2)c2cc[nH]c2n1 [ROLODINE] | -0.72 |  |
